Source: ChEMBL document CHEMBL2203116, “Synthesis and evaluation of novel carbon-11 labeled oxopurine analogues for positron emission tomography imaging of translocator protein (18 kDa) in peripheral organs” (J Med Chem, 2011)
Each block holds one molecule with its values, some of them ahead of it.

Experiments:
[1] = Lipophilicity, log D of the compound in octanol-phosphate buffer at pH 7.4 by shake flask method; type: physicochemical
Procedure, shortened: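 Radioligand (~200000 cpm) shaken with n-octanol (3.0 g) and 0.1 M sodium phosphate buffer pH 7.4 (3.0 g). Vortexed 3 min at room temperature, centrifuged 3500 rpm for 5 min. Phases weighed and counted; organic layer repartitioned until consistent. LogD = log of the cpm/g octanol to cpm/g buffer ratio. Triplicate.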

Translocator protein = Translocator protein (Rattus norvegicus, UniProt P16257); test: Displacement of [11C]-PK-11195 from TPSO in Sprague-Dawley rat brain homogenate after 30 mins by gamma counting; type: tissue-based
Liver [2] = test: Drug uptake in Sprague-Dawley rat liver at 0.13 nmol, iv pretreated with unlabeled (R)-PK11195 measured after 27.5 mins by PET scanning relative to control; type: ADME, organism-based; conditions: in vivo
Procedure, shortened: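 Male Sprague-Dawley rats, 6-8 weeks old, under isoflurane, prone. An unlabeled TSPO blocking ligand (3.0 mg/kg) was injected 1 min before the iv radioligand (16-18 MBq/200 μL). A liver ROI was decay-corrected and expressed as SUV normalized to injected activity and body weight. The 27.5-min value was compared with unblocked controls; n = 4.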

Lung [3] = test: Drug uptake in Sprague-Dawley rat lung at 0.13 nmol, iv pretreated with unlabeled AC-5216 by PET scanning; type: ADME, organism-based; conditions: in vivo
Procedure, shortened: (§1)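 Male Sprague-Dawley rats (6–8 weeks old), isoflurane-anesthetized, prone. ROIs on lung, heart, kidney, liver, small intestine and cardiac blood pool. Uptake decay-corrected to injection time and expressed as SUV (body-weight normalized). n = 4, mean ± SD.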

Kidney [4] = test: Drug uptake in Sprague-Dawley rat kidney at 0.13 nmol, iv pretreated with unlabeled (R)-PK11195 by PET scanning; type: ADME, organism-based; conditions: in vivo
Procedure, shortened: (§2)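 Isoflurane-anesthetized Sprague-Dawley rats underwent 30-min PET after iv [11C]radioligand, with unlabeled blocker given iv 1 min before tracer. Blockers were (R)-PK11195 at 3.0 mg/kg or AC-5216 at 1.0 mg/kg in 300 μL saline with 10% ethanol and 5% polysorbate 80. Regional uptake was decay-corrected SUV (n = 4).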

Lung [5] = test: Drug uptake in Sprague-Dawley rat lung at 0.13 nmol, iv pretreated with unlabeled (R)-PK11195 by PET scanning; type: ADME, organism-based; conditions: in vivo; procedure, shortened: as §1
Blood [6] = test: Drug uptake in Sprague-Dawley rat cardiac blood pool at 0.13 nmol, iv up to 30 mins by PET scanning; type: ADME, organism-based; conditions: in vivo, 0.5 h
Procedure, shortened: (§3)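 Isoflurane-anesthetized male Sprague-Dawley rats lay prone and received an iv bolus of [11C]radioligand in 200 μL. 3D list-mode emission scans ran 30 min from injection. Regions of interest were drawn on the organs and cardiac blood pool. Uptake was decay-corrected to injection time and expressed as SUV (normalized to injected radioactivity and body weight). Values are mean of n = 4.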

Kidney [7] = test: Drug uptake in Sprague-Dawley rat kidney at 0.13 nmol, iv after 27.5 mins by PET scanning; type: ADME, organism-based; conditions: in vivo; procedure, shortened: as §3
Liver [8] = test: Drug uptake in Sprague-Dawley rat liver at 0.13 nmol, iv after 2 mins by PET scanning; type: ADME, organism-based; conditions: in vivo; procedure, shortened: as §1
Kidney [9] = test: Drug uptake in Sprague-Dawley rat kidney at 0.13 nmol, iv after 2 mins by PET scanning; type: ADME, organism-based; conditions: in vivo; procedure, shortened: as §3
Heart [10] = test: Drug uptake in Sprague-Dawley rat heart at 0.13 nmol, iv up to 30 mins by PET scanning; type: ADME, organism-based; conditions: in vivo, 0.5 h; procedure, shortened: as §3
Heart [11] = test: Drug uptake in Sprague-Dawley rat heart at 0.13 nmol, iv pretreated with unlabeled AC-5216 by PET scanning; type: ADME, organism-based; conditions: in vivo; procedure, shortened: as §2
Blood [12] = test: Drug uptake in Sprague-Dawley rat cardiac blood pool at 0.13 nmol, iv after 27.5 mins by PET scanning; type: ADME, organism-based; conditions: in vivo; procedure, shortened: as §3
Lung [13] = test: Drug uptake in Sprague-Dawley rat lung at 0.13 nmol, iv after 2 mins by PET scanning; type: ADME, organism-based; conditions: in vivo; procedure, shortened: as §1
Liver [14] = test: Drug uptake in Sprague-Dawley rat liver at 0.13 nmol, iv up to 30 mins by PET scanning; type: ADME, organism-based; conditions: in vivo, 0.5 h; procedure, shortened: as §1
Lung [15] = test: Drug uptake in Sprague-Dawley rat lung at 0.13 nmol, iv after 27.5 mins by PET scanning; type: ADME, organism-based; conditions: in vivo; procedure, shortened: as §1
Blood [16] = test: Drug uptake in Sprague-Dawley rat cardiac blood pool at 0.13 nmol, iv after 2 mins by PET scanning; type: ADME, organism-based; conditions: in vivo; procedure, shortened: as §3
Liver [17] = test: Drug uptake in Sprague-Dawley rat liver at 0.13 nmol, iv after 27.5 mins by PET scanning; type: ADME, organism-based; conditions: in vivo; procedure, shortened: as §1
Kidney [18] = test: Drug uptake in Sprague-Dawley rat kidney at 0.13 nmol, iv pretreated with unlabeled AC-5216 by PET scanning; type: ADME, organism-based; conditions: in vivo; procedure, shortened: as §1
Kidney [19] = test: Drug uptake in Sprague-Dawley rat kidney at 0.13 nmol, iv up to 30 mins by PET scanning; type: ADME, organism-based; conditions: in vivo, 0.5 h; procedure, shortened: as §1
Heart [20] = test: Drug uptake in Sprague-Dawley rat heart at 0.13 nmol, iv after 2 mins by PET scanning; type: ADME, organism-based; conditions: in vivo; procedure, shortened: as §3
Heart [21] = test: Drug uptake in Sprague-Dawley rat heart at 0.13 nmol, iv pretreated with unlabeled (R)-PK11195 by PET scanning; type: ADME, organism-based; conditions: in vivo; procedure, shortened: as §2
Liver [22] = test: Drug uptake in Sprague-Dawley rat liver at 0.13 nmol, iv pretreated with unlabeled AC-5216 measured after 27.5 mins by PET scanning relative to control; type: ADME, organism-based; conditions: in vivo
Procedure, shortened: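 Male Sprague-Dawley rats, 6-8 weeks, isoflurane-anesthetized. A blocking TSPO ligand (1.0 mg/kg, in 300 μL saline with 10% ethanol and 5% polysorbate 80) was injected 1 min before iv radioligand (16-18 MBq/200 μL). Liver ROI as decay-corrected SUV (injected activity, body weight), 27.5-min value versus controls; n = 4.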

Heart [23] = test: Drug uptake in Sprague-Dawley rat heart at 0.13 nmol, iv after 27.5 mins by PET scanning; type: ADME, organism-based; conditions: in vivo; procedure, shortened: as §3
Lung [24] = test: Drug uptake in Sprague-Dawley rat lung at 0.13 nmol, iv up to 30 mins by PET scanning; type: ADME, organism-based; conditions: in vivo, 0.5 h; procedure, shortened: as §1
Intestine = test: Drug uptake in Sprague-Dawley rat small intestine at 0.13 nmol, iv up to 30 mins by PET scanning; type: ADME, organism-based; conditions: in vivo, 0.5 h; procedure, shortened: as §1
Heart [25] = test: Drug uptake in iv dosed Sprague-Dawley rat heart after 10 mins by PET scanning; type: ADME, organism-based; conditions: in vivo
Procedure, shortened: (§4)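 Comparator radioligand 15–20 MBq/200 μL (0.15–0.18 nmol) injected iv into isoflurane-anesthetized male Sprague-Dawley rats. ROI time–activity curves for lung, heart, kidney, liver and cardiac blood pool. Uptake as decay-corrected SUV normalized to injected activity and body weight. n = 4, mean ± SD.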

Kidney [26] = test: Drug uptake in iv dosed Sprague-Dawley rat kidney after 10 mins by PET scanning; type: ADME, organism-based; conditions: in vivo; procedure, shortened: as §4
Lung [27] = test: Drug uptake in iv dosed Sprague-Dawley rat lung after 1 min by PET scanning; type: ADME, organism-based; conditions: in vivo; procedure, shortened: as §4
Liver [28] = test: Drug uptake in iv dosed Sprague-Dawley rat liver upto 30 mins by PET scanning; type: ADME, organism-based; conditions: in vivo, 0.5 h; procedure, shortened: as §4
Kidney [29] = test: Drug uptake in iv dosed Sprague-Dawley rat kidney upto 30 mins by PET scanning; type: ADME, organism-based; conditions: in vivo, 0.5 h; procedure, shortened: as §4
Heart [30] = test: Drug uptake in iv dosed Sprague-Dawley rat heart upto 30 mins by PET scanning; type: ADME, organism-based; conditions: in vivo, 0.5 h; procedure, shortened: as §4
Blood [31] = test: Drug uptake in iv dosed Sprague-Dawley rat cardiac blood pool up to 30 mins by PET scanning; type: ADME, organism-based; conditions: in vivo, 0.5 h; procedure, shortened: as §4
Lung [32] = test: Drug uptake in iv dosed Sprague-Dawley rat lung after 27.5 mins by PET scanning; type: ADME, organism-based; conditions: in vivo; procedure, shortened: as §4

Chain of Translocator protein (P16257 whole entry, looked up): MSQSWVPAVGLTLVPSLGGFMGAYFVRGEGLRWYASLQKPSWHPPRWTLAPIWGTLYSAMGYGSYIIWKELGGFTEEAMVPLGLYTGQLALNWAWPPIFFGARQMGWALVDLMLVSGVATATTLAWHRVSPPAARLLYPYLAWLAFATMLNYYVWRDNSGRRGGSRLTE

logD [1]: 1.81
Ki (Translocator protein): 40 nM
SMILES: CN(Cc1cccnc1)C(=O)Cn1c(=O)n(C)c2cnc(-c3ccccc3)nc21

fold change (FC) (Liver [2]): 1.5
Drug uptake (Lung [3]): Not Active
Drug uptake (Kidney [4]): Not Active
Drug uptake (Lung [5]): Not Active
Drug uptake (Blood [6]): Active
SUV (Kidney [7]): 1
SUV (Liver [8]): 1.6
SUV (Kidney [9]): 3.3
Drug uptake (Heart [10]): Active
Drug uptake (Heart [11]): Not Active
SUV (Blood [12]): 0.4
SUV (Lung [13]): 3.4
Drug uptake (Liver [14]): Active
SUV (Lung [15]): 0.5
SUV (Blood [16]): 3
SUV (Liver [17]): 0.5
Drug uptake (Kidney [18]): Not Active
Drug uptake (Kidney [19]): Active
SUV (Heart [20]): 4.6
Drug uptake (Heart [21]): Not Active
fold change (FC) (Liver [22]): 1.5
SUV (Heart [23]): 0.9
Drug uptake (Lung [24]): Active
Drug uptake (Intestine): Active
SMILES: CN(Cc1cccnc1)C(=O)Cn1c(=O)n([11CH3])c2cnc(-c3ccccc3)nc21

logD [1]: 2.03
Ki (Translocator protein): 5.1 nM
SMILES: CCN(Cc1ccncc1)C(=O)Cn1c(=O)n(C)c2cnc(-c3ccccc3)nc21

SUV (Heart [25]): 4.2
SUV (Kidney [26]): 2.8
SUV (Lung [27]): 7.6
Drug uptake (Liver [28]): Active
Drug uptake (Kidney [29]): Active
Drug uptake (Heart [30]): Active
Drug uptake (Blood [31]): Active
SUV (Lung [32]): 2.3
SMILES: CCN(Cc1ccccc1)C(=O)Cn1c(=O)n([11CH3])c2cnc(-c3ccccc3)nc21
